Laboratory results from ChEMBL document CHEMBL1641520, “Design, synthesis, and biological evaluation of novel water-soluble N-mustards as potential anticancer agents” (Bioorg Med Chem, 2011).
pIC50: −log10 of the molar value. Active and inactive are the calls of the source. The calls are words filed in the database; no cut-off is given here.

How the values were obtained:
CCRF-CEM [1] = test: Cytotoxicity against human CCRF-CEM cells after 72 hrs by XTT assay; type: functional, cell-based
How it was run: (§1)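 CCRF-CEM leukemia cells and their taxol- or vinblastine-resistant sublines given compound for 72 h. XTT read-out: after phenazine methosulfate–XTT, 6 h at 37 °C, absorbance at 450 and 630 nm. IC50 from median-effect analysis of dose-effect data at six or seven concentrations.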

CCRF-CEM [2] = test: Cytotoxicity against taxol-resistant human CCRF-CEM cells after 72 hrs by XTT assay; type: functional, cell-based; how it was run: as §1
CCRF-CEM [3] = test: Cytotoxicity against vinblastine-resistant human CCRF-CEM cells after 72 hrs by XTT assay; type: functional, cell-based; how it was run: as §1
CCRF-CEM [4] = test: Selectivity ratio of IC50 for taxol-resistant human CCRF-CEM cells to IC50 for human CCRF-CEM cells; type: functional
CCRF-CEM [5] = test: Selectivity ratio of IC50 for vinblastine-resistant human CCRF-CEM cells to IC50 for human CCRF-CEM cells; type: functional
[6] = Cytotoxicity against human H1299 cells after 72 hrs by alamar blue assay; type: functional, cell-based; details: NCI-H1299, 72 h
How it was run: (§2)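 H1299, PC3, CL1-0, CL1-5 and MCF-7 cells exposed to compound for 72 h. Alamar blue added, then 6 h at 37 °C; absorbance at 570 and 600 nm. IC50 from median-effect analysis of dose-effect data at six or seven concentrations.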

[7] = Cytotoxicity against human CL1-5 cells after 72 hrs by alamar blue assay; type: functional, cell-based; details: CL1-5, 72 h; how it was run: as §2
PC-3 = test: Cytotoxicity against human PC3 cells after 72 hrs by alamar blue assay; type: functional, cell-based; details: PC-3, 72 h; how it was run: as §2
HCT-116 = test: Cytotoxicity against human HCT116 cells after 72 hrs by SRB assay; type: functional, cell-based; details: HCT-116, 72 h
How it was run: (§3)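 MX-1 breast and HCT-116 colon carcinoma cells exposed to compound for 72 h; growth measured by sulforhodamine B assay. IC50 from median-effect analysis of dose-effect data at six or seven concentrations.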

MX1 = test: Cytotoxicity against human MX1 cells after 72 hrs by SRB assay; type: functional, cell-based; details: MX1, 72 h; how it was run: as §3
MCF7 = test: Cytotoxicity against human MCF7 cells after 72 hrs by alamar blue assay; type: functional, cell-based; details: MCF7, 72 h; how it was run: as §2
[8] = Cytotoxicity against human CL1-0 cells after 72 hrs by alamar blue assay; type: functional, cell-based; details: CL1-0, 72 h; how it was run: as §2
Nucleic Acid = test: Binding affinity to Escherichia coli plasmid EGFP-N1 DNA at 1 to 10 uM after 22 hrs by alkaline agarose gel shift assay; type: nucleic-acid assay
How it was run: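 Purified pEGFP-N1 plasmid DNA (1500 ng) incubated with compound (1–20 µM) in 3 mM NaCl/1 mM sodium phosphate pH 7.4/1 mM EDTA for 2 h at 37 °C. Linearized with BamHI, ethanol-precipitated, denatured in 0.5 N NaOH-10 mM EDTA. Run on 0.8% alkaline agarose gel at 4 °C, 18 V for 22 h. Ethidium bromide stain; cross-linked double-stranded DNA scored against single-stranded DNA.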

| SMILES | pIC50 (CCRF-CEM [1]) | pIC50 (CCRF-CEM [2]) | pIC50 (CCRF-CEM [3]) | Ratio IC50 (CCRF-CEM [4]) | Ratio IC50 (CCRF-CEM [5]) | pIC50 [6] | pIC50 [7] | pIC50 (PC-3) | pIC50 (HCT-116) | pIC50 (MX1) | pIC50 (MCF7) | pIC50 [8] | Activity (Nucleic Acid) |
| --- | --- | --- | --- | --- | --- | --- | --- | --- | --- | --- | --- | --- | --- |
| CN(C)CCOc1ccc(NC(=O)Nc2ccc(N(CCCl)CCCl)cc2)cc1.Cl | 7.00 | 5.82 | 5.92 | 7.6 | 6.02 | 5.36 | 5.52 | 5.78 | 6.57 | 6.55 | 5.90 | 5.39 | – |
| CN(C)CCCNC(=O)c1cccc(NC(=O)Nc2ccc(N(CCCl)CCCl)cc2)c1.Cl | 6.54 | 4.67 | 4.36 | 9.4 | 151.8 | – | – | – | 6.07 | 5.63 | – | – | – |
| Cl.O=C(Nc1ccc(OCCN2CCCCC2)cc1)Nc1ccc(N(CCCl)CCCl)cc1 | 6.92 | 6.30 | 6.14 | 4.02 | 7.47 | 5.74 | 5.32 | 6.03 | 6.57 | 6.82 | 5.91 | 5.54 | Active |
| Cl.O=C(Nc1ccc(C(=O)NCCN2CCCC2)cc1)Nc1ccc(N(CCCl)CCCl)cc1 | 6.57 | 4.71 | 4.51 | 71.8 | 112.5 | – | – | – | 6.44 | 5.63 | – | – | – |
| Cl.O=C(Nc1ccc(C(=O)NCCN2CCOCC2)cc1)Nc1ccc(N(CCCl)CCCl)cc1 | 6.14 | 4.70 | 4.53 | 27.1 | 16.8 | – | – | – | 5.56 | 5.47 | – | – | – |
| Cl.O=C(Nc1ccc(N(CCCl)CCCl)cc1)Nc1cccc(C(=O)N2CCC(N3CCCCC3)CC2)c1 | 6.55 | 4.91 | 4.70 | 43.5 | 71.6 | 4.94 | 5.09 | 5.50 | 6.09 | 5.65 | 5.51 | 5.21 | – |
| Cl.O=C(Nc1ccc(N(CCCl)CCCl)cc1)Nc1cccc(C(=O)NCCN2CCOCC2)c1 | 6.24 | 5.09 | 4.79 | 14.1 | 28.1 | – | – | – | 5.92 | 5.84 | – | – | – |
| CN(C)CCCNC(=O)c1ccc(NC(=O)Nc2ccc(N(CCCl)CCCl)cc2)cc1.Cl | 6.59 | 4.69 | 4.48 | 77.5 | 124.8 | 4.90 | 5.01 | 5.28 | 5.34 | 5.95 | 5.29 | 4.79 | – |
| Cl.O=C(Nc1ccc(OCCN2CCCC2)cc1)Nc1ccc(N(CCCl)CCCl)cc1 | 6.85 | 5.80 | 5.69 | 11.5 | 15 | 5.65 | 5.23 | 5.75 | 6.15 | 6.31 | 5.74 | 5.52 | – |
| O=C(Nc1ccc(N(CCCl)CCCl)cc1)Nc1cccc(OCCN2CCCCC2)c1 | 6.72 | 6.24 | 6.14 | 3 | 3.8 | 5.82 | 5.49 | 5.95 | 6.57 | 6.72 | 5.74 | 5.56 | – |
| Cl.O=C(Nc1ccc(N(CCCl)CCCl)cc1)Nc1cccc(C(=O)NCCN2CCCCC2)c1 | 6.57 | 5.34 | 4.98 | 17 | 43.7 | 5.21 | 5.33 | 5.77 | 6.51 | 6.14 | 5.93 | 5.06 | Active |
| Cl.O=C(Nc1ccc(C(=O)NCCN2CCCCC2)cc1)Nc1ccc(N(CCCl)CCCl)cc1 | 6.44 | 4.82 | 4.61 | 41.8 | 67.8 | – | – | – | 6.04 | 5.36 | – | – | – |
